Experimental data: ChEMBL document CHEMBL2086321, “Modulation of thermo-transient receptor potential (thermo-TRP) channels by thymol-based compounds” (Bioorg Med Chem Lett, 2012)
pEC50, pIC50: −log10 of the molar value.

Experiments:
Type in all cases: cell-based
[1] = target: Transient receptor potential cation channel subfamily A member 1 (Rattus norvegicus) (UniProt Q6RI86); experiment: Activation of rat TRPA1 expressed in HEK293 cells assessed as stimulation of intracellular Ca2+ levels relative to 100 uM allyl isothiocyanate
In short: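 Efficacy on stably transfected rat TRPA1-HEK293 cells is the intracellular Ca2+ rise expressed as percent of the allyl isothiocyanate response. Means ± SEM, N = 3.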

[2] = target: Transient receptor potential cation channel subfamily M member 8 (Rattus norvegicus) (UniProt Q8R455); experiment: Activation of rat TRPM8 expressed in HEK293 cells assessed as stimulation of intracellular Ca2+ levels relative to 4 uM ionomycin
In short: (§1)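 Efficacy on HEK293 cells stably expressing rat TRPM8 or rat TRPV3 is the intracellular Ca2+ elevation expressed as percent of the ionomycin response.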

[3] = target: T1, Transient receptor potential cation channel subfamily A member 1 (Rattus norvegicus, UniProt Q6RI86); experiment: Activation of rat TRPA1 expressed in HEK293 cells assessed as stimulation of intracellular Ca2+ levels
In short: (§2)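 HEK293 cells stably transfected with rat TRPA1, rat TRPM8 or rat TRPV3 cDNA. Compounds were applied and the rise in intracellular Ca2+ was recorded.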

HEK293 = experiment: Activation of rat TRPV3 expressed in HEK293 cells assessed as stimulation of intracellular Ca2+ levels relative to 4 uM ionomycin; in short: as §1
[4] = Activation of rat TRPV3 expressed in HEK293 cells assessed as stimulation of intracellular Ca2+ levels; in short: as §2
[5] = target: T2, Transient receptor potential cation channel subfamily M member 8 (Rattus norvegicus, UniProt Q8R455); experiment: Activation of rat TRPM8 expressed in HEK293 cells assessed as stimulation of intracellular Ca2+ levels; in short: as §2
[6] = Inhibition of rat TRPV3 expressed in HEK293 cells assessed as reduction in 100 uM thymol-stimulated increase in intracellular Ca2+ levels
[7] = target: T2, Transient receptor potential cation channel subfamily M member 8; experiment: Inhibition of rat TRPM8 expressed in HEK293 cells assessed as reduction in 20 uM menthol-stimulated increase in intracellular Ca2+ levels
In short: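 IC50 on rat TRPM8 stably expressed in HEK293 cells, measured as inhibition of the intracellular Ca2+ response to icilin or menthol. Means ± SEM, N = 3.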

[8] = target: T2, Transient receptor potential cation channel subfamily M member 8; experiment: Inhibition of rat TRPM8 expressed in HEK293 cells assessed as reduction in […] icilin-stimulated increase in intracellular Ca2+ levels
[9] = target: T1, Transient receptor potential cation channel subfamily A member 1; experiment: Inhibition of rat TRPA1 expressed in HEK293 cells assessed as reduction in 100 uM allyl isothiocyanate-stimulated increase in intracellular Ca2+ levels
In short: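 Rat TRPA1-HEK293 stable cells were preincubated 5 min with compound, then incubation continued with allyl isothiocyanate.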

Chain of Transient receptor potential cation channel subfamily A member 1 (Rattus norvegicus) (Q6RI86 whole entry): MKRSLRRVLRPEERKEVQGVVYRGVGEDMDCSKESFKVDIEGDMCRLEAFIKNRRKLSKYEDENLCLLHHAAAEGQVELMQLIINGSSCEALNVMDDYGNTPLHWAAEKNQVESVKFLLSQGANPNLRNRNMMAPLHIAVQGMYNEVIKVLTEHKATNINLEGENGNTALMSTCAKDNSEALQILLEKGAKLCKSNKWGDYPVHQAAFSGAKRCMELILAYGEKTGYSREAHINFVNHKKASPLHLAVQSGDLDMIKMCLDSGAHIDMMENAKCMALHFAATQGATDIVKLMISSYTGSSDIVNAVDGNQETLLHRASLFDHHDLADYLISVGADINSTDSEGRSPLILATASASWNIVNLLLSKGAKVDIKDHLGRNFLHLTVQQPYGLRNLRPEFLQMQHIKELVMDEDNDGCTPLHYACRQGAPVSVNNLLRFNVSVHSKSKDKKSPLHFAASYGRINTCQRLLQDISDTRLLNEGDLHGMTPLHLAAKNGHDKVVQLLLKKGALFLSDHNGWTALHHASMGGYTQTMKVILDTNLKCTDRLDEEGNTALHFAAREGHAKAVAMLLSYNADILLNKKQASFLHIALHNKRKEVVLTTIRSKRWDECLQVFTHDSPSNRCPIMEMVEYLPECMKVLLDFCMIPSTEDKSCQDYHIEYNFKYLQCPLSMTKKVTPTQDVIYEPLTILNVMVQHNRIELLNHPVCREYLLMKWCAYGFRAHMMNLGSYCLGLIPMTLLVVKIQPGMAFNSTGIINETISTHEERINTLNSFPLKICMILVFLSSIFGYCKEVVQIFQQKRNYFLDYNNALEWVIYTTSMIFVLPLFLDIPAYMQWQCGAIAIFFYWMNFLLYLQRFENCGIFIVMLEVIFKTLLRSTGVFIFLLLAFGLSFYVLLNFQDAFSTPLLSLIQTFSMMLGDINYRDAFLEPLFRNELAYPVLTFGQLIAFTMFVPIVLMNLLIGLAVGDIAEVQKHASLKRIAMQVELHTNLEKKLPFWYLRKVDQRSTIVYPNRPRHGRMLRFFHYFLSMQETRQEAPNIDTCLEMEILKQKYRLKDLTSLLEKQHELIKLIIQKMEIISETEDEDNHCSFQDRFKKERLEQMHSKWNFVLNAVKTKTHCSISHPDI
T1 sequence (Q6RI86 whole entry): as above
Chain of Transient receptor potential cation channel subfamily M member 8 (Rattus norvegicus) (Q8R455 whole entry, looked up): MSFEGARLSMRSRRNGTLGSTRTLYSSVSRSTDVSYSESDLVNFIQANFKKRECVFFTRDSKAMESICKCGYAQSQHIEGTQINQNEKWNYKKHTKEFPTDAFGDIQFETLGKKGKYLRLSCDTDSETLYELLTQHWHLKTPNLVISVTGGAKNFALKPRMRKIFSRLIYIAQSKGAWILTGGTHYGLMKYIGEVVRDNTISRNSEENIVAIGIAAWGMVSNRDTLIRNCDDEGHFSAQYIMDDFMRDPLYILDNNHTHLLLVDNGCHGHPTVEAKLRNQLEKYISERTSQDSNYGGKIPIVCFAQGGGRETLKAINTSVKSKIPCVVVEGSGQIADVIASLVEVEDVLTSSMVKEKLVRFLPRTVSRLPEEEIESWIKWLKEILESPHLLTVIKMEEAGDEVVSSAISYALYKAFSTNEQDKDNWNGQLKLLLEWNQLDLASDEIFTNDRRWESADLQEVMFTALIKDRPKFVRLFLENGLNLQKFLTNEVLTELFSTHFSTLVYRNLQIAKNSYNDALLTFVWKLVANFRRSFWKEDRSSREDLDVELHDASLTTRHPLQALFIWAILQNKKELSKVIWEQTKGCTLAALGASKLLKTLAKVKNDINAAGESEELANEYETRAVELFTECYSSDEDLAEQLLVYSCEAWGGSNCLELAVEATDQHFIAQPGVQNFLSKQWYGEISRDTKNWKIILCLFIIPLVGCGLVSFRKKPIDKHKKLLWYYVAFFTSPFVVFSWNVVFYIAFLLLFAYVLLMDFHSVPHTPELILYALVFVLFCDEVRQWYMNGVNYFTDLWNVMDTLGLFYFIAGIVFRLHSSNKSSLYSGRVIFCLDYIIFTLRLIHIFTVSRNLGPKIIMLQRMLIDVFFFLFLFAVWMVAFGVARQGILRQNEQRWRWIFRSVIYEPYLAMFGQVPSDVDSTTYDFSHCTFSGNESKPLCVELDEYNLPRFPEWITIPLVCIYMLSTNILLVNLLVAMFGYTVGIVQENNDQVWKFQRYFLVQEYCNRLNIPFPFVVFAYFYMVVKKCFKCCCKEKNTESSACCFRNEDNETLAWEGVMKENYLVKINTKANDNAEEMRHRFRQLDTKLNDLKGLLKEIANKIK
T2 sequence (Q8R455 whole entry): as the sequence (Q8R455 whole entry, looked up) above

Row | SMILES | Efficacy [1] | Efficacy [2] | pEC50 [3] | Efficacy (HEK293) | pEC50 [4] | pEC50 [5] | pIC50 [6] | pIC50 [7] | pIC50 [8] | pIC50 [9]
1 | Cc1ccc(C(C)C)c(C(=O)Nc2ccc(C(F)(F)F)cc2)c1 | 65.4% | 13.9% | 5.41 | 22.1% | 4.22 | 4.34 | 4.12 | 5.36 | 5.49 | 5.44
2 | Cc1ccc(C(C)C)c(NC(=O)Nc2ccc(-c3ccccc3)cc2)c1 | 224% | < 10% | 4.49 | 16.9% | 5.23 |  | 4.89 | 4.60 | 4.43 | 4.55
3 | Cc1ccc(C(C)C)c(C(=O)NCCc2ccccc2)c1 | < 10% | 64.1% |  | < 10% |  | 6.57 | 4.12 | 6.49 | 6.22 | < 4.00
4 | Cc1ccc(C(C)C)c(NC(=O)Cc2ccc(-c3ccccc3)cc2)c1 | 212% | < 10% | 5.19 | 39.3% | 5.20 |  | 4.53 | 4.11 | 4.51 | 5.41
5 | COc1ccc(C(=O)Nc2cc(C)ccc2C(C)C)cc1 | 149% | 58.1% | 4.34 | < 10% |  | 5.32 | < 4.00 | 4.82 | 4.83 | < 4.00
6 | Cc1ccc(C(C)C)c(NC(=O)Cc2cccc(I)c2)c1 | 154% | < 10% | 4.69 | 15% | 4.80 |  | 4.69 | 4.85 | 4.94 | 4.36
7 | Cc1ccc(C(C)C)c(C(=O)Nc2ccc(C(C)(C)C)cc2)c1 | 97.9% | 40% | 6.22 | 36.5% | 5.92 | 6.22 | 5.96 | 5.92 | 5.72 | 6.08
8 | Cc1ccc(C(C)C)c(C(=O)Nc2ccc(Cl)cc2)c1 | < 10% | 43.2% |  | 43.4% | 4.93 | 6.07 | 5.31 | 5.30 | 5.32 | 4.58
9 | COc1ccc(NC(=O)Oc2cc(C)ccc2C(C)C)cc1 | 264% | 30.3% | 5.13 | < 10% |  | 5.29 | 4.19 | 5.28 | 5.60 | 5.35
10 | Cc1ccc(C(C)C)c(C(=O)NCCc2c[nH]c3ccc(OCc4ccccc4)cc23)c1 | 241% | < 10% | 4.59 | < 10% |  |  | 4.38 | 4.21 | 4.16 | 4.15
11 | COc1ccc(C(=O)Oc2cc(C)ccc2C(C)C)cc1 | 149% | < 10% | 6.00 | 23.1% | 5.31 |  | 5.01 | 5.30 | 5.19 | 5.57
12 | Cc1ccc(C(C)C)c(NC(=O)Oc2ccc(C(F)(F)F)cc2)c1 | 178% | < 10% | 4.39 | < 10% |  |  | 4.30 | 4.13 | 4.64 | 5.39
13 | Cc1ccc(C(C)C)c(NC(=O)Nc2ccc(C(C)(C)C)cc2)c1 | 235% | < 10% | 5.37 | 31.6% | 5.12 |  | 5.48 | 4.57 | < 4.00 | 4.60
14 | COc1ccc(OC(=O)c2cc(C)ccc2C(C)C)cc1 | 194% | < 10% | 5.44 | 27.1% | 5.40 |  | 5.30 | 4.11 | < 4.00 | 5.44
15 | Cc1ccc(C(C)C)c(NC(=O)Oc2ccc(C(C)(C)C)cc2)c1 | 132% | < 10% | 5.89 | 62.5% | 5.85 |  | 5.72 | 6.07 | 6.15 | 6.11
16 | Cc1ccc(C(C)C)c(N)c1 | 57.4% | 33.8% | 4.19 | < 10% |  | 4.36 | < 4.00 | 3.95 | 3.62 | 3.67
17 | COc1ccc(NC(=O)Nc2cc(C)ccc2C(C)C)cc1 | 114% | < 10% | 4.85 | < 10% |  |  | 4.07 | 4.11 | 4.41 | 4.46
18 | Cc1ccc(C(C)C)c(OC(=O)c2ccc(-c3ccccc3)cc2)c1 | 204% | < 10% | 5.48 | 33.8% | 5.11 |  | 5.19 | 4.73 | 4.67 | 5.26
19 | Cc1ccc(C(C)C)c(O)c1 [THYMOL] | 119% | 31.1% | 3.54 | 34.7% | 4.08 | 4.28 |  | 3.77 | 3.50 | 3.90
20 | Cc1ccc(C(C)C)c(NC(=O)c2ccc(C(C)(C)C)cc2)c1 | 204% | 24.5% | 5.19 | 34.8% | 4.97 | 6.36 | 5.21 | 6.00 | 6.00 | 5.06
21 | Cc1ccc(C(C)C)c(OC(=O)Cc2ccc(-c3ccccc3)cc2)c1 | 226% | < 10% | 5.74 | 52.7% | 5.42 |  | 5.82 | < 4.00 | < 4.00 | 4.68
22 | Cc1ccc(C(C)C)c(C(=O)Oc2ccc(-c3ccccc3)cc2)c1 | 195% | < 10% | 5.13 | 64.3% | 4.84 |  | 5.54 | < 4.00 | < 4.00 | 4.90
